The values below come from ChEMBL document CHEMBL1133729, “Design, synthesis, and structure-activity relationships of phthalimide-phenylpiperazines: a novel series of potent and selective alpha(1)(a)-adrenergic receptor antagonists” (J Med Chem, 2000).

For test [1], the target named is Adrenergic receptors; alpha-1 A & B (Homo sapiens) (UniProt P35348+P35368). Put plainly: Ratio of binding affinity towards Alpha1b to Alpha-1A. The format is protein assay. The essentials: (§1)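 Human α1a, α1b and α1d cDNAs transiently expressed in COS-1 cells (DEAE-dextran); membranes harvested 72 h post-transfection. Competition versus 50 pM [125I]HEAT (final), 0.1 pM–10 μM test compound in half-log steps, in TNE buffer pH 7.4. Membrane protein 0.1 μg (α1a, α1b) or 2.6 μg (α1d); 1 h at 25 °C. Filtration, scintillation counting; Ki = IC50/(1 + [L]/Kd). Ratios are subtype Ki over α1a Ki.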

In test [2] the target is T1, Alpha-1A adrenergic receptor (Homo sapiens, UniProt P35348).
T1 sequence (P35348 whole entry): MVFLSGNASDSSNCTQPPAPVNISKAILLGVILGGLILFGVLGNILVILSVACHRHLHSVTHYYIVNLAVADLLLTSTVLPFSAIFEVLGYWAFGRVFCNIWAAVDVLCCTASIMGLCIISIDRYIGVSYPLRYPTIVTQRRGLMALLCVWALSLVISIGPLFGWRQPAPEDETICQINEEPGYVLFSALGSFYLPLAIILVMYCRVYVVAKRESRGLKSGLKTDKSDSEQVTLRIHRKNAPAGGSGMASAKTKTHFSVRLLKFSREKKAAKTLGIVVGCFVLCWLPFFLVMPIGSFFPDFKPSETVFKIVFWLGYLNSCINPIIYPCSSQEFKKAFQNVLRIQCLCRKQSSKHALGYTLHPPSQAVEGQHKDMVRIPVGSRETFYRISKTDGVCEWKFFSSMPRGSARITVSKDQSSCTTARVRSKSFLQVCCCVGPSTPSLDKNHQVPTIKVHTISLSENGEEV
Put plainly: Binding affinity towards cloned human alpha-1A adrenergic receptor was determined using [125]-HEAT as radioligand.

Test [3] has as its target T2, Alpha-1B adrenergic receptor (Homo sapiens, UniProt P35368).
T2 sequence (P35368 whole entry): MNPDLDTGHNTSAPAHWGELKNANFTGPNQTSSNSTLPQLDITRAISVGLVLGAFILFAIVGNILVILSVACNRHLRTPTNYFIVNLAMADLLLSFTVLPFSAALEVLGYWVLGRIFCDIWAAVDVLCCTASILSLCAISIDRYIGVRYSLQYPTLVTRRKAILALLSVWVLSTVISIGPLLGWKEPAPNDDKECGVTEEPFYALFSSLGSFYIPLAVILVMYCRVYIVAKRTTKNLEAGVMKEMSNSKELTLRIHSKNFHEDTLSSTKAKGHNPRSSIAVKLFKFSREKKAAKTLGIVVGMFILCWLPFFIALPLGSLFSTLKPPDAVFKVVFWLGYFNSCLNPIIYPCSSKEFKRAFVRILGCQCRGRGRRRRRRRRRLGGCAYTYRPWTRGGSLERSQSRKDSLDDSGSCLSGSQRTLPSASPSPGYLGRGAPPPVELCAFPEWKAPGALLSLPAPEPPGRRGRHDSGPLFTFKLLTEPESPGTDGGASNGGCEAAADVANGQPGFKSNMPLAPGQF
The test is described as follows: Binding affinity towards cloned human alpha-1B adrenergic receptor was determined using [125]-HEAT as radioligand. In short, it runs like this:
as §1

Test [4] concerns the target T3, Alpha-1D adrenergic receptor (Homo sapiens, UniProt P25100).
T3 sequence (P25100 whole entry): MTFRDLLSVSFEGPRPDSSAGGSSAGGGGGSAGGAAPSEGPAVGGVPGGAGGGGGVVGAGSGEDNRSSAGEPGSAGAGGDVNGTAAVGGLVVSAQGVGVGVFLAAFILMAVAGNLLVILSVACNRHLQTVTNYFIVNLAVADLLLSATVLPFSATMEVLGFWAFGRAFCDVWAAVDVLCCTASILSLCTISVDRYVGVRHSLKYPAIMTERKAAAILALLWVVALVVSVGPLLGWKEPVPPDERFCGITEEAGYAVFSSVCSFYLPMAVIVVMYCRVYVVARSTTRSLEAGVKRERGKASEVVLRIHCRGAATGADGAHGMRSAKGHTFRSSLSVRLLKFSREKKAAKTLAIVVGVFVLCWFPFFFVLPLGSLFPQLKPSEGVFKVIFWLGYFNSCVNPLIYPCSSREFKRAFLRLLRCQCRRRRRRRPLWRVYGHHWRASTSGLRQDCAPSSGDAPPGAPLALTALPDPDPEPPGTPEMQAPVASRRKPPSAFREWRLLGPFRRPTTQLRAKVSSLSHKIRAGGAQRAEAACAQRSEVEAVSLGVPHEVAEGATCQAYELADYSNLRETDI
The test is described as follows: Binding affinity towards cloned human alpha-1D adrenergic receptor was determined using [125]-HEAT as radioligand. The essentials:
as §1

Test [5] relates to Alpha-1D/Alpha-1A adrenergic receptor (Homo sapiens). The test is described as follows: Ratio of binding affinity towards Alpha1d to Alpha-1A.

Consider `CC(C)Oc1ccccc1N1CCN(C[C@@H](O)CNC(=O)c2ccc3c(c2)C(=O)N(c2ccc(O)cc2)C3=O)CC1`, for which the Ratio in test [1] is > 4350. The inhibition constant (Ki) in test [2] was 0.46 nM; in test [3], > 2000 nM; in test [4], 137 nM.

On to `CC(C)Oc1ccccc1N1CCN(CC(O)CNC(=O)c2ccc3c(c2)C(=O)N(c2ccc(N(C)C)cc2)C3=O)CC1` (stereo not given), for which the Ratio in test [1] is > 2000. For the same compound, the Ki is 0.8 nM in test [2], > 2000 nM in test [3] and 40 nM in test [4].

Regarding `CC(C)Oc1ccccc1N1CCN(CC(O)CNC(=O)c2ccc3c(c2)C(=O)N(c2ccccc2)C3=O)CC1` (stereo not given), the Ratio in test [5] was 72; in test [1] it was > 1820. Also, the inhibition constant (Ki) in test [2] was 0.9 nM; in test [3], > 2000 nM; in test [4] it was 65 nM.

In the case of `COc1ccc(N2C(=O)c3ccc(C(=O)NCC(O)CN4CCN(c5ccccc5OC(C)C)CC4)cc3C2=O)cc1OC` (stereo not given), the Ratio in test [5] was 57; in test [1] it was > 2040. The inhibition constant Ki was 0.98 nM in test [2], > 2000 nM in test [3] and 56 nM in test [4].

As to `CC(C)Oc1ccccc1N1CCN(CC(O)CNC(=O)c2ccc3c(c2)C(=O)N(c2ccc(F)cc2)C3=O)CC1` (stereo not given), the Ratio in test [1] was > 1100. Moreover, the results for the Ki in test [2], in test [3] and in test [4] were 1.5 nM, > 1660 nM and 111 nM, respectively.

For the compound `CC(C)Oc1ccccc1N1CCN(CC(O)CNC(=O)c2ccc3c(c2)C(=O)N(c2ccc(O)cc2)C3=O)CC1` (stereo not given), the Ratio in test [1] is > 2270. Moreover, the figures for the inhibition constant Ki in test [2], in test [3] and in test [4] were 0.88 nM, > 2000 nM and 28 nM, respectively.

For the compound `COc1ccccc1N1C(=O)c2ccc(C(=O)NCC(O)CN3CCN(c4ccccc4OC(C)C)CC3)cc2C1=O` (stereo not given), the Ratio in test [1] was 1110. Moreover, the figures for the Ki in test [2], in test [3] and in test [4] were 1.47 nM, 1640 nM and 72 nM, respectively.

Take `COc1ccccc1N1CCN(CC(O)CNC(=O)c2ccc3c(c2)C(=O)N(c2cccc(F)c2)C3=O)CC1` (stereo not given): in test [1], the Ratio is > 90. The figures for the Ki in test [2], in test [3] and in test [4] were 22 nM, > 2000 nM and 540 nM, respectively.

As for `CC(C)Oc1ccccc1N1CCN(CC(O)CNC(=O)c2ccc3c(c2)C(=O)N(c2ccc(Cl)cc2)C3=O)CC1` (stereo not given), the Ratio in test [1] was 640. Further, the Ki came to 0.95 nM in test [2], 606 nM in test [3] and 55 nM in test [4].

Take `CC(C)Oc1ccccc1N1CCN(CCCNC(=O)c2ccc3c(c2)C(=O)N(c2ccc(N(C)C)cc2)C3=O)CC1`: in test [1], the Ratio came to 2580. For the same compound, the results for the Ki in test [2], in test [3] and in test [4] were 0.18 nM, 465 nM and 15 nM, respectively.

Regarding `COc1ccc(N2C(=O)c3ccc(C(=O)NCC(O)CN4CCN(c5ccccc5OC(C)C)CC4)cc3C2=O)cc1` (stereo not given), the results for the Ki in test [3] and in test [4] were > 2000 nM and 51 nM, respectively.

For the compound `Cc1cccc(N2C(=O)c3ccc(C(=O)NCC(O)CN4CCN(c5ccccc5OC(C)C)CC4)cc3C2=O)c1` (stereo not given), the Ratio in test [1] was > 2220. For the same compound, the Ki in test [2] is 0.9 nM; in test [3], > 2000 nM; in test [4] it was 73 nM.

For the compound `COc1ccc(N2C(=O)c3ccc(C(=O)NC[C@@H](O)CN4CCN(c5ccccc5OC(C)C)CC4)cc3C2=O)cc1`, the Ki is > 2000 nM in test [3] and 52 nM in test [4].

Consider `CC(C)Oc1ccccc1N1CCN(CCCNC(=O)c2ccc3c(c2)C(=O)N(c2ccc(O)cc2)C3=O)CC1`, for which the figures for the Ratio in test [5] and in test [1] were 50 and 1270, respectively. The Ki was found to be 0.2 nM in test [2], 255 nM in test [3] and 10 nM in test [4].

Take `CC(C)Oc1ccccc1N1CCN(C[C@H](O)CNC(=O)c2ccc3c(c2)C(=O)N(c2cccc(F)c2)C3=O)CC1`: in test [1], the Ratio was > 250. Further, the Ki was 8 nM in test [2], > 2000 nM in test [3] and 63 nM in test [4].

As to `COC(CNC(=O)c1ccc2c(c1)C(=O)N(c1cccc(F)c1)C2=O)CN1CCN(c2ccccc2OC(C)C)CC1` (stereo not given), the Ratio in test [1] was > 290. Also, the results for the Ki in test [2], in test [3] and in test [4] were 6.9 nM, > 2000 nM and 407 nM, respectively.

In the case of `CC(C)Oc1ccccc1N1CCN(CC(O)CNC(=O)c2ccc3c(c2)C(=O)N(c2ccc(C(C)(C)C)cc2)C3=O)CC1` (stereo not given), the Ratio in test [1] was > 650. Besides, the Ki in test [2] is 3.05 nM; in test [3], > 2000 nM; in test [4] it was 75 nM.

As for `COc1cc(N2C(=O)c3ccc(C(=O)NCC(O)CN4CCN(c5ccccc5OC(C)C)CC4)cc3C2=O)cc(OC)c1OC` (stereo not given), the Ratio is 125 in test [5] and > 1640 in test [1]. The values for the inhibition constant (Ki) in test [2], in test [3] and in test [4] were 1.22 nM, > 2000 nM and 152 nM, respectively.

For the compound `CCOc1ccccc1N1CCN(CC(O)CNC(=O)c2ccc3c(c2)C(=O)N(c2cccc(F)c2)C3=O)CC1` (stereo not given), the Ratio in test [1] was > 470. Further, the values for the Ki in test [2], in test [3] and in test [4] were 4.25 nM, > 2000 nM and 137 nM, respectively.

Turning to `CC(C)Oc1ccccc1N1CCN(CC(O)CNC(=O)c2ccc3c(c2)C(=O)N(c2cccc(F)c2)C3=O)CC1` (stereo not given), the Ratio in test [1] was > 1220. Further, the Ki in test [2] is 1.5 nM; in test [3] it was > 2000 nM; in test [4] it was 75 nM.

For the compound `CC(C)Oc1ccccc1N1CCN(CC(O)CNC(=O)c2ccc3c(c2)C(=O)N(c2cccc(Cl)c2)C3=O)CC1` (stereo not given), the Ratio in test [5] turned out to be 54; in test [1], 800. For the same compound, the Ki was found to be 0.76 nM in test [2], 605 nM in test [3] and 41 nM in test [4].

Turning to `CC(C)Oc1ccccc1N1CCN(CC(O)CNC(=O)c2ccc3c(c2)C(=O)N(c2ccc([N+](=O)[O-])cc2)C3=O)CC1` (stereo not given), the Ratio in test [1] was > 1110. The figures for the Ki in test [2], in test [3] and in test [4] were 1.8 nM, > 2000 nM and 38 nM, respectively.

In the case of `COc1ccc(N2C(=O)c3ccc(C(=O)NC[C@H](O)CN4CCN(c5ccccc5OC(C)C)CC4)cc3C2=O)cc1`, the values for the Ki in test [3] and in test [4] were > 1750 nM and 124 nM, respectively.

Consider `CC(C)Oc1ccccc1N1CCN(CC(O)CNC(=O)c2ccc3c(c2)C(=O)N(c2ccc(Cl)c(Cl)c2)C3=O)CC1` (stereo not given), for which the Ratio in test [5] was 43; in test [1] it was 1030. The Ki worked out at 1.19 nM in test [2], 1230 nM in test [3] and 51 nM in test [4].

`Cc1ccc(N2C(=O)c3ccc(C(=O)NCC(O)CN4CCN(c5ccccc5OC(C)C)CC4)cc3C2=O)cc1` (stereo not given): in test [1], the Ratio is > 3030. Besides, the Ki was 0.66 nM in test [2], > 2000 nM in test [3] and 62 nM in test [4].

What is called Ki is the dissociation constant of the complex between target and ligand, obtained from inhibition or displacement.
